An excerpt weighted towards active compounds, which were near 2.2% of everything screened.
FN deposit inh: fibronectin deposition inhibition | AH1F fibroblasts, Alexa488-fibronectin deposition fluorescence, overnight | 0.086% of 350,000 active | AID 743247 | inhibition, % at 12.6 µM;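 active = mean inhibition across replicates of 30% or more, regardless of how many single replicates reach that level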;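 note: positive control wells lacked labelled fibronectin entirely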
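Schedule: 1 h cell adhesion before compound, then overnight fibronectin incubation; test system: AH1F fibroblast monolayer depositing Alexa488-labelled fibronectin into matrix; quantity: 10000 AH1F cells per well; probe or stimulus: fluorescent fibronectin at 24 nM final; signal: fluorescence, ex 485 nm, em 525 nm; evaluation: percent inhibition as loss of matrix-bound fibronectin fluorescence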
PGC1a acetyl inh: PGC1a acetylation modulation, inhibitor mode; U2OS PGC1a acetylation, AlphaScreen anti-acetyl-lysine; with virally co-expressed GCN5 acetyltransferase; inhibition, % at 15.6 µM; 0.17% of 350,000 active;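 active = every replicate shows inhibition of at least 40%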;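 note: 0% = neutral control wells and 100% = positive control wells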
FGF22 binding: shifts melting point of recombinant human FGF22 | 1.5% of 340,000 active | activity (Tm shift, normalised), % at 9.99 µM | AID 651658 | Q9HCT0 | recombinant FGF22 thermal shift, SYPRO orange fluorescence; percent of sucrose octasulfate shift, DMSO zero;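 active = mean Tm shift, scaled 0 neutral to 100 positive control, at about 1.3% or above, every replicate too, limit read from the data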
ERAP1 HTS inh: ERAP1 (human) enzyme inhibition. Q9NZ08. inhibition, % at 10.7 µM. AID 652197. 0.15% of 340,000 active. recombinant ERAP1, Leu-AMC fluorescence, 60 min;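 active = mean replicate inhibition of at least 30%, or all replicates individually reaching that 30% level; inactive = mean below 30% and not every replicate reaching it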;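 note: 0% = neutral control wells and 100% = L-leucinethiol positive control wells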
SIRT5 inh: sirtuin-5 (human) deacylase inhibition; Q9NXA8; Purified SirT5, succinyl-peptide AMC, trypsin-coupled fluorescence; inhibition, % at 15 µM; 1.1% of 330,000 active; AID 652115; in the data active = inhibition above about 15%
Starred values were filed as active, the others as inactive; . = no result given; ! = not active in a repeat.

SMILES	FN deposit inh	PGC1a acetyl inh	FGF22 binding	ERAP1 HTS inh	SIRT5 inh
O=C(C[C@@H]1C[C@@H]2c3cc(NC(=O)C4CCC4)ccc3O[C@@H]2[C@@H](CO)O1)NCc1ccc(-c2ccccc2)cc1	6	80*	0	0	-6
COc1ccc([Si](C)(C)[C@@H]2[C@@H](CCO)O[C@]3(C(=O)N(Cc4ccc(NC(C)=O)cc4)c4ccccc43)[C@H]2C)cc1	.	9	1	2	1
CC(C)(O)C#Cc1ccc(CN2CCN(Cc3ccsc3)C(CCO)C2)cc1 (stereo not given)	-6	.	43*	-3	3
C[C@H](CO)N1C[C@H](C)[C@@H](CN(C)Cc2ccc(-c3ccccc3)cc2)Oc2cc(C#C[C@@H](C)O)ccc2S1(=O)=O	.	12	0	3	-2
COc1ccc(CC(=O)NCC2CCCN(Cc3ccccc3Cl)C2)cc1 (stereo not given)	2	2	0	-1	17*
CCCCn1nnc(NC(=O)c2ccc(-c3ccccc3[N+](=O)[O-])o2)n1	-1	.	0	1	0
C[C@@H]1CCCCO[C@H](CN(C)C)[C@H](C)CN([C@@H](C)CO)C(=O)c2cc(NC(=O)c3ccncc3)ccc2O1	.	2	.	.	.
Cc1noc(C)c1S(=O)(=O)Nc1ccc2c(c1)C(=O)N([C@@H](C)CO)C[C@H](C)[C@@H](CN(C)Cc1ccc(C(F)(F)F)cc1)OCCCC[C@H](C)O2	.	4	0	11	24*!
CCC(=O)N1C[C@H](C)[C@H](OC)CN(C)C(=O)c2ccc(NC(=O)c3ccccc3)cc2OC[C@@H]1C	-7	-33	0	3	-5
C[C@H](CO)N1C[C@H](C)[C@@H](CN(C)Cc2ccccn2)Oc2ncc(C#Cc3cccc(F)c3)cc2C1=O	1	-6	0	0	-4
CCC1CCCCN1CCCNC(=O)Cn1c(=O)c2cccn2c2ccccc21 (stereo not given)	13	0	0	3	-2
O=C(N[C@H]1CC[C@H](CCNS(=O)(=O)Cc2ccccc2)O[C@H]1CO)c1ccccc1F	4	-9	0	0	1.7*
O=C(C1=C[C@@H](C2CCCCC2)C[C@@H](OCc2ccc(CO)cc2)O1)N1CCOCC1	5	-1	1	-2	0
CO[C@H]1CN(C)C(=O)c2cc(NC(=O)NC3CCCC3)ccc2OC[C@H](C)N(CC2CC2)C[C@H]1C	-3	.	.	.	.
COc1cccc(-c2ccc3c(c2)[C@@H]2[C@@H](CCN2C(=O)c2ccccc2F)[C@H](CO)N3C)c1	5	4	-1	0	20*
Cc1cccc(/C=C/C(=O)c2ccc([N+](=O)[O-])o2)c1	65*	.	0	3	1
CCC/C(O)=C1\C(=O)CCCC1=NCCc1c(C)[nH]c2ccccc12	6	-3	0	-2	25*
Cc1cc(NC(=O)CCS(=O)(=O)c2nc(-c3ccccc3)cc(C(F)(F)F)n2)no1	.	90*	.	.	.
CO[C@H]1CN(C)C(=O)c2cc(NS(C)(=O)=O)ccc2OC[C@H](C)N(Cc2ccccc2)C[C@H]1C	13	-6	0	-3	-4
COc1ccc([Si](C)(C)[C@H]2[C@H](CCO)O[C@@]3(C(=O)N(Cc4ccc(NC(C)=O)cc4)c4ccccc43)[C@@H]2C)cc1	.	3	0	0	21*
Cc1ccc(C2NC(=S)NC3=C2C(=O)CCC3)cc1 (stereo not given)	-1	.	43*	3	-1
O=C1C(Cl)=C(Nc2ccc3cn[nH]c3c2)C(=O)c2ccccc21	71*	55*	-1	4	-2
C[C@@H]1CN([C@H](C)CO)S(=O)(=O)c2ccc(C#Cc3ccc(F)cc3)cc2O[C@@H]1CN(C)C(=O)NC1CCCC1	2	20	0	-2	2
Cc1ccc(S(=O)(=O)N[C@@H]2CC[C@@H](CCNC(=O)Nc3ccc(Cl)cc3)O[C@H]2CO)cc1	.	3	0	1	-7
CCOc1ncccc1C(=O)OC(C)C(=O)NC(=O)NC1CCCCC1 (stereo not given)	9	.	43*	0	0
SMILES	FN deposit inh	PGC1a acetyl inh	FGF22 binding	ERAP1 HTS inh	SIRT5 inh
O=C(CCCN1C(=O)/C(=C\c2ccco2)SC1=S)Nc1ccc2ccccc2c1	-12	.	0	2	14
COCC(=O)Nc1ccc2c(c1)[C@@H]1C[C@@H](CC(=O)NCc3ccc(Cl)cc3)O[C@@H](CO)[C@@H]1O2	3	3	0	.	.
C[C@@H]1CN([C@H](C)CO)S(=O)(=O)c2ccc(/C=C/c3ccccc3)cc2O[C@H]1CN(C)C(=O)NC1CCCCC1	.	18	-1	0	25*
C[C@@H]1CN([C@H](C)CO)S(=O)(=O)c2ccc(-c3ccc(C#N)cc3)cc2O[C@@H]1CN(C)CC1CC1	6	9	.	9	2
COc1ccc(CN2CCN(C(=O)c3cccc4ccccc34)CC2)c(OC)c1OC	-4	-1	0	1	15*
O=C(C[C@H]1CC[C@H](NC(=O)C2CC2)[C@@H](CO)O1)Nc1nccs1	-31	-4	0	-1	1
C[C@@H]1CN([C@@H](C)CO)C(=O)Cc2cc(NC(=O)Cc3ccccc3)ccc2O[C@@H]1CN(C)C(=O)Nc1cccc2ccccc12	.	3	0	0	.
Cc1ccc(C)c2[nH]c(=O)c(CN(Cc3ccco3)C(=S)NCC3CCCO3)cc12 (stereo not given)	-8	.	43*	2	-7
C[C@@H]1CN([C@@H](C)CO)C(=O)Cc2cc(NS(=O)(=O)c3ccc(Cl)cc3)ccc2O[C@@H]1CN(C)CC1CCCCC1	.	2	.	1	20*
C[C@@H]1CN([C@@H](C)CO)C(=O)Cc2cc(NC(=O)NC3CCCCC3)ccc2O[C@H]1CN(C)C	-27	-1	0	2	-1
CC(C)[C@H](NC(=O)c1ccccc1)C(=O)OCC(=O)/C=C1/N(C)c2ccccc2C1(C)C	6	1	44*	-4	-3
O=C(N/C(=C\c1ccco1)C(=O)N1CCCCC1)c1ccc([N+](=O)[O-])cc1	3	1	0	3	17*
CO[C@H](CN(C)S(=O)(=O)c1cccc(Cl)c1)[C@H](C)CN([C@H](C)CO)S(=O)(=O)c1ccc(Cl)cc1	-3	-11	0	-3	.
O=C(c1ccc(F)cc1)N1CC(=O)N2[C@H](CO)[C@H](c3ccc(-c4ccccc4)cc3)[C@@H]2C1	.	9	.	2	1
CCN(CC)CCCN=C1N[C@@H](c2ccccc2)C(C(=O)OC)=C(C)N1CC	-16	-3	0	63*	-2
Cc1cc(C)c(C#N)c(N2CCN(c3ccccc3)CC2)n1	8	49*	0	1	-4

High-throughput results (PubChem)
